This is an account of results in PubChem BioAssay.

Assay [1] in a line: Her2 expression decrease, cell viability multiplex – SKBR3 breast tumor cells, AlphaScreen, ATP viability, primary screen (AID 461).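 For Her2 level: lower value means less Her2 protein in the cells.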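 For viability: percent of carrier control wells set as 100% viability.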 The conditions noted are these: SKBR3 Her2 protein level, 18-24 h, measured here: SKBR3 viability, ATP luminescence, at 10 µM. Background: Bead proximity is the source of the signal in Alpha formats.
The target in assay [2] is Receptor tyrosine-protein kinase erbB-2 (Homo sapiens) (UniProt P04626). The assay is described as above. The conditions noted are these: 18-24 h, at 10 µM, stronger effect = lower value.
Assay [3] is described as follows: reduced viability of SK-BR-3 breast cancer cells – cell-based, 24 h, human, pilot screen (AID 572;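 active = viability at or below 10% of carrier control in both of two separate runs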;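 note: compound exposure lasted between 18 and 24 h rather than exactly 24 h; 100% = carrier-treated control wells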). The conditions noted are these: SK-BR-3 viability, CellTiter-Glo luminescence, at 10 µM, stronger effect = lower value. (ATP-based viability assays read luminescence as a measure of living cells.)
Assay [4] in a line: HUVEC growth inhibition – cell-based, human, primary screen (AID 575;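 active = viability at or below 30% in both replicate assays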;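 note: 100% = median of untreated cell wells with 0.1% DMSO on each plate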). The conditions noted are these: HUVEC proliferation, CellTiter-Glo luminescence, 72 h; at 10 µM; stronger effect = lower value. Summed up:
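material = primary HUVEC, no more than 12 passages | input = 1250 cells per well | controls = vehicle and MePR control wells | measured by = CTG luminescence | times = 72 h compound incubation | format = collagen-coated 384-well format | read-out = % viability vs DMSO wells | doses = single 10 µM dose, 0.1% DMSO, from 5x medium stock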

Assay [5] can be described thus: MRP1 drug-resistance reversers in H69AR cells – cell-based, doxorubicin co-treatment, pilot screen (AID 601;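 active = viability loss from added drug above about 55%, and viability with drug at most 40%, in both replicates, limit read from the data, passing the limit was not always enough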). The conditions noted are these: CellTiter-Glo, 72 h, at 10 µM; for differential viability (reversal): stronger effect = higher value.
Assay [6] can be described thus: yeast transport mutant growth inhibition pilot in 384-well plates, post-Golgi transport modulator project (AID 636; in the data active = inhibition above about 31%). The conditions noted are these: absorbance 615 nm, about 18 h, stronger effect = higher value.
Assay [7] in a line: growth suppression of yeast trafficking mutant, preliminary HTS, modulators of trafficking downstream of Golgi apparatus project, 1536-format plate, OD 615 nm (AID 637; in the data active = inhibition above about 30%). The conditions noted are these: yeast transport mutant growth, absorbance 615 nm, 18 h; stronger effect = higher value.
Assay [8] can be described thus: H69AR cell proliferation blockers – human, duplicate replicates, primary screen (AID 580;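 active = viability at or under a set limit in both replicates, limit being median viability minus 3 SD, cut at about 48% in these data, passing the limit was not always enough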;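 note: 100% = mean luminescence of untreated wells and 0% = no signal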). The conditions noted are these: H69AR lung tumor cells viability, ATP luminescence, 72 h; at 10 µM; stronger effect = lower value.
Where [9] appears, read: H69AR cells + 2 uM doxorubicin, measured here: viability with 2 uM doxorubicin, stronger effect = lower value.
The mark [10] stands for this setting: H69AR cells, compound alone cytotoxicity.

Calls of active or inactive are those of the source.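 Rule for the calls, unless noted: active = Her2 level under about 52% in both replicate screens, with viability over 70% of control (limit read from the data); inconclusive = Her2 under the limit in one screen only, or viability under 70%; inactive = Her2 level above the set limit.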

Sequence of Receptor tyrosine-protein kinase erbB-2 (Homo sapiens) (P04626 whole entry, looked up): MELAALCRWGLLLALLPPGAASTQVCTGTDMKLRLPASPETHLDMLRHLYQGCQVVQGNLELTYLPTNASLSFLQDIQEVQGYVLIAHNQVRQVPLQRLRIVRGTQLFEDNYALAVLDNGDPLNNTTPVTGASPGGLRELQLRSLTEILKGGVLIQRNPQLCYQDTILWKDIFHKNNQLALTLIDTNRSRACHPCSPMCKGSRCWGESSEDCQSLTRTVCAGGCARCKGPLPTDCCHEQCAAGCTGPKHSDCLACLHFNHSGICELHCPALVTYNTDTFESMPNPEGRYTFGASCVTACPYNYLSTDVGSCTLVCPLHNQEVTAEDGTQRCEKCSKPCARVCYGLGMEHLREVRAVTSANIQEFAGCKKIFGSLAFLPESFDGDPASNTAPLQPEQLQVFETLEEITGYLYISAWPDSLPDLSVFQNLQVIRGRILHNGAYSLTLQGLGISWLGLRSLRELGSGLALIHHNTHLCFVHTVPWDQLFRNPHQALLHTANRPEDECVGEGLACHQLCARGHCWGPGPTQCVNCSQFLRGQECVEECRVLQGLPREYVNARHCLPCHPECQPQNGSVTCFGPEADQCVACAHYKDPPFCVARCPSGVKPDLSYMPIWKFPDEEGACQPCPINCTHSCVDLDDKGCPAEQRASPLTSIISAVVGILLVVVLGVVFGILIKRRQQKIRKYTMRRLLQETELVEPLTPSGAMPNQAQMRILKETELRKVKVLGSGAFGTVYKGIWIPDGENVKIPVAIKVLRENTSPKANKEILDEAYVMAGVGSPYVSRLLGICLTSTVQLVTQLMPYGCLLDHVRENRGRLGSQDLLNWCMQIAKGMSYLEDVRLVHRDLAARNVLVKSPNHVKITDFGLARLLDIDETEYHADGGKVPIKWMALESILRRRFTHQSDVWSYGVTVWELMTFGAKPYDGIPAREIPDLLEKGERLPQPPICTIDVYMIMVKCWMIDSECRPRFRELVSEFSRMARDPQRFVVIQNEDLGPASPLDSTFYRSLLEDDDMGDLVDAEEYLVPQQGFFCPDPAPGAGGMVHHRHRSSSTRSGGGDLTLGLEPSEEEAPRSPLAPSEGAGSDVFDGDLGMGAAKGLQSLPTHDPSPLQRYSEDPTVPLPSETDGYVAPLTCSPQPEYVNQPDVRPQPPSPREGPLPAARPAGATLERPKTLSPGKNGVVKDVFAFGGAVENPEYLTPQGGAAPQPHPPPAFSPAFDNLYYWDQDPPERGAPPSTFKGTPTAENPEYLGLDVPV

For the compound `O=C(Nc1sc2c(c1C(=O)NCc1ccco1)CCCC2)c1ccc2c(c1)OCO2`, the viability in assay [1] is 89.5%; in assay [3], 89.5% (inactive); in assay [4] it was 78.7% (inactive); in assay [5] (setting [9]) it was 72.7%; in assay [5] (setting [10]), 61.4%. Besides, in assay [2], the Her2 level was 92.5% (inactive). Also, the differential viability (reversal) in assay [5] (H69AR cells + 2 uM doxorubicin) was -11.3% (inactive). In addition, the results for the inhibition in assay [6] and in assay [7] were 1.22% (inactive) and -6.35% (inactive), respectively.
As for `CCn1c2ccccc2c2cc(NC(=O)Cc3ccc(S(=O)(=O)N4CCOCC4)s3)ccc21`, the viability was 83% in assay [1]; 83% (inactive) in assay [3]; 9.02% (active) in assay [4]; 60.2% in assay [5] (setting [9]); 50.1% in assay [5] (setting [10]). Besides, in assay [2], the Her2 level is 76.5% (inactive). For the same compound, the differential viability (reversal) in assay [5] (H69AR cells + 2 uM doxorubicin) is -10.1% (inactive). Further, the inhibition in assay [6] is -1.84% (inactive); in assay [7] it was -2.73% (inactive).
As to `CC(C)(C)n1nnnc1C(c1ccccc1)N1CCc2ccccc2C1` (stereo not drawn), the viability in assay [1] was 107%; in assay [3] it was 107% (inactive); in assay [4], 42% (inactive); in assay [5] (setting [9]), 43.4%; in assay [5] (setting [10]) it was 49.3%. In addition, the Her2 level in assay [2] is 82% (inactive). Besides, the differential viability (reversal) in assay [5] (H69AR cells + 2 uM doxorubicin) is 5.93% (inactive). The inhibition in assay [6] is -7.26% (inactive); in assay [7], -2.7% (inactive).
Turning to `COc1ccc(C2=NOC(C(=O)Nc3cc(Br)ccc3O)C2)cc1OC` (stereo not drawn), the viability was 108% in assay [1]; 108% (inactive) in assay [3]; 56.4% (inactive) in assay [4]; 70.6% in assay [5] (setting [9]); 60.1% in assay [5] (setting [10]). In assay [2], the Her2 level was 89% (inactive). In addition, in assay [5] (H69AR cells + 2 uM doxorubicin), the differential viability (reversal) is -10.5% (inactive). For the same compound, the inhibition in assay [6] was -6.76% (inactive); in assay [7] it was 1.8% (inactive).
As for `CCOc1cccc(-n2nnnc2-c2ccc(OC)cc2)c1`, the viability is 107% in assay [1]; 107% (inactive) in assay [3]; 49.9% (inactive) in assay [4]; 60.4% in assay [5] (setting [9]); 12.5% in assay [5] (setting [10]). Also, the Her2 level in assay [2] is 90% (inactive). The differential viability (reversal) in assay [5] (H69AR cells + 2 uM doxorubicin) was -47.9% (inactive). Besides, the inhibition is -1.04% (inactive) in assay [6] and -4.6% (inactive) in assay [7].
As for `CCOC(=O)c1ccc(N2C(=O)CC(Sc3nnc(C)s3)C2=O)cc1` (stereo not drawn), the viability in assay [1] is 103%; in assay [3], 103% (inactive); in assay [4] it was 102% (inactive); in assay [5] (setting [9]), 46.2%; in assay [5] (setting [10]), 51%. Moreover, the Her2 level in assay [2] is 100% (inactive). The differential viability (reversal) in assay [5] (H69AR cells + 2 uM doxorubicin) is 4.82% (inactive). For the same compound, the inhibition was -8.4% (inactive) in assay [6] and -6.67% (inactive) in assay [7].
In the case of `CCOC(=O)c1nnc2cc(-c3ccc(Br)cc3)nn2c1C`, the viability is 76.5% in assay [1]; 76.5% (inactive) in assay [3]; 70.3% (inactive) in assay [4]; 43.6% in assay [5] (setting [9]); 49.7% in assay [5] (setting [10]). Moreover, the Her2 level in assay [2] is 93.5% (inactive). In addition, the differential viability (reversal) in assay [5] (H69AR cells + 2 uM doxorubicin) is 6.1% (inactive). Moreover, the results for the inhibition in assay [6] and in assay [7] were 4.55% (inactive) and -5.24% (inactive), respectively.
Regarding `CCCCCCc1ccc(-c2ncc(N)cn2)cc1`, the viability in assay [1] is 97%; in assay [3] it was 97% (inactive); in assay [4] it was 7.73% (active); in assay [5] (setting [9]), 61.9%; in assay [5] (setting [10]) it was 56.7%. For the same compound, the Her2 level in assay [2] was 90.5% (inactive). Moreover, the differential viability (reversal) in assay [5] (H69AR cells + 2 uM doxorubicin) is -5.17% (inactive). The inhibition was -1.47% (inactive) in assay [6] and 0.32% (inactive) in assay [7].
With `c1ccc2c(-c3nc(C4CCCCC4)no3)cc(-c3ccncc3)nc2c1`, the viability in assay [1] is 72.5%; in assay [3], 72.5% (inactive); in assay [4], 66.6% (inactive); in assay [5] (setting [9]), 49.4%; in assay [5] (setting [10]) it was 43.6%. Also, the Her2 level in assay [2] is 69% (inactive). Also, the differential viability (reversal) in assay [5] (H69AR cells + 2 uM doxorubicin) was -5.85% (inactive). In addition, the values for the inhibition in assay [6] and in assay [7] were 45.3% (active) and 8.23% (inactive), respectively.
For `Cc1ccc(NC(=O)COS(=O)c2ccc(C)cc2)cc1` (stereo not drawn), the viability in assay [1] is 97%; in assay [3], 97% (inactive); in assay [4], 69% (inactive); in assay [5] (setting [9]), 41.3%; in assay [5] (setting [10]) it was 38.6%. In assay [2], the Her2 level was 95.5% (inactive). For the same compound, the differential viability (reversal) in assay [5] (H69AR cells + 2 uM doxorubicin) was -2.71% (inactive). Also, the inhibition is -1.69% (inactive) in assay [6] and -0.63% (inactive) in assay [7].
Regarding `O=C(c1cc(-c2ccco2)nn1-c1cccc(Cl)c1)N1CCCCC1`, the viability in assay [1] is 111%; in assay [3] it was 111% (inactive); in assay [4], 95% (inactive); in assay [5] (setting [9]) it was 79.2%; in assay [5] (setting [10]), 53.3%. In addition, the Her2 level in assay [2] is 84.5% (inactive). Further, the differential viability (reversal) in assay [5] (H69AR cells + 2 uM doxorubicin) is -25.9% (inactive). Moreover, the values for the inhibition in assay [6] and in assay [7] were -2.24% (inactive) and -1.94% (inactive), respectively.
As to `Cc1cc(C)c2c(n1)nn1c(N3CCN(c4ccccc4C)CC3)cc(C)nc21`, the viability in assay [1] was 73.5%; in assay [3] it was 73.5% (inactive); in assay [4] it was 92.4% (inactive); in assay [5] (setting [9]), 73.6%; in assay [5] (setting [10]), 73.1%. Further, the Her2 level in assay [2] is 95.5% (inactive). The differential viability (reversal) in assay [5] (H69AR cells + 2 uM doxorubicin) is -0.53% (inactive). The inhibition was 1.18% (inactive) in assay [6] and 6.73% (inactive) in assay [7].
Consider `CCc1ccc2oc(-c3cc(N)ccc3Cl)nc2c1`, for which the viability in assay [1] is 102%; in assay [3], 102% (inactive); in assay [8], 77.2% (inactive); in assay [5] (setting [9]), 89.4%; in assay [5] (setting [10]) it was 77.2%. Besides, the Her2 level in assay [2] was 87.5% (inactive). Further, the differential viability (reversal) in assay [5] (H69AR cells + 2 uM doxorubicin) was -12.2% (inactive). Moreover, the inhibition in assay [6] was -0.54% (inactive); in assay [7] it was -4% (inactive).
With `COc1ccc(C(C)(C)C)cc1NC(=O)Nc1ccc2c(c1)OCO2`, the viability in assay [1] is 108%; in assay [3] it was 108% (inactive); in assay [4] it was 64.8% (inactive); in assay [5] (setting [9]) it was 57.2%; in assay [5] (setting [10]), 45.3%. In assay [2], the Her2 level was 89.5% (inactive). Moreover, in assay [5] (H69AR cells + 2 uM doxorubicin), the differential viability (reversal) is -12% (inactive). For the same compound, the values for the inhibition in assay [6] and in assay [7] were -1.18% (inactive) and 23.4% (inactive), respectively.
For the compound `CC(C)Cc1nc(N2CCN(C(=O)c3ccco3)CC2)c(C#N)c2c1CCC2`, the viability is 172% in assay [1]; 172% (inactive) in assay [3]; 84.5% (inactive) in assay [8]; 81.5% in assay [5] (setting [9]); 84.5% in assay [5] (setting [10]). Moreover, the Her2 level in assay [2] is 93% (inactive). Besides, the differential viability (reversal) in assay [5] (H69AR cells + 2 uM doxorubicin) is 2.99% (inactive). The inhibition in assay [6] is -6.71% (inactive); in assay [7], 1.15% (inactive).
For the compound `CC(C)Cn1c(N)c(C(=O)NCc2cccs2)c2nc3ccccc3nc21`, the viability in assay [1] was 77%; in assay [3], 77% (inactive); in assay [8], 12% (active); in assay [5] (setting [9]) it was 17.1%; in assay [5] (setting [10]) it was 12%. Further, the Her2 level in assay [2] was 101% (inactive). Also, the differential viability (reversal) in assay [5] (H69AR cells + 2 uM doxorubicin) was -5.04% (inactive). Besides, the values for the inhibition in assay [6] and in assay [7] were 24.3% (inactive) and 12.1% (inactive), respectively.
For `COc1ccc(Br)cc1C1N2CC3(C)CN1CC(C)(C2)C3=O` (stereo not drawn), the viability in assay [1] is 114%; in assay [3] it was 114% (inactive); in assay [4], 97.1% (inactive); in assay [5] (setting [9]) it was 87.3%; in assay [5] (setting [10]), 54.3%. The Her2 level in assay [2] is 89.5% (inactive). Also, the differential viability (reversal) in assay [5] (H69AR cells + 2 uM doxorubicin) was -33% (inactive). Also, the inhibition in assay [6] was -5.97% (inactive); in assay [7], -3.61% (inactive).

By viability is commonly meant a read-out of living cells in per cent, often relative to untreated cells. What is called inhibition is the change of the read-out against control, counted positive when it falls.
